# Article PMC5087271 (Nature methods, 2015)
# Numbering of substitutions follows the chain as printed. Entries after “also recorded” stand apart in the source; their conditions may differ. Ends that are not written are not given here.
# T1: human PAR1 (Homo sapiens, UniProt P25116)
# T1 sequence (P25116 36-397): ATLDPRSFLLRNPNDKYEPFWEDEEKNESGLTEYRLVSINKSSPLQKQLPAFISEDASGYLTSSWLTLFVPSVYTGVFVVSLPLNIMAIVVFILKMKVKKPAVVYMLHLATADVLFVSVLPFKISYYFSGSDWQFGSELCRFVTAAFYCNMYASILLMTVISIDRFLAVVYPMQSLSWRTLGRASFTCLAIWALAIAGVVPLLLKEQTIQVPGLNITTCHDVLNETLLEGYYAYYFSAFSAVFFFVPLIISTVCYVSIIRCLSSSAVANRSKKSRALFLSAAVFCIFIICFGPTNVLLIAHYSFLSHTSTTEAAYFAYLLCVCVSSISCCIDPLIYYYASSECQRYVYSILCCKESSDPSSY
# T2: SFLLRN tethered ligand peptide (TRAP) (Homo sapiens, vorapaxar-bound PAR1)
# T2 chain: SFLLRN
# T3: SFLLRN tethered ligand peptide (TRAP) (Homo sapiens)
# T3 chain: SFLLRN
# T4: SFLLAN peptide (Homo sapiens)
# T4 chain: SFLLAN
# T5: SALLRN peptide (Homo sapiens)
# T5 chain: SALLRN
# B1: PAR1 36-397 (protein)
# chain: T1 sequence (P25116 36-397)
# B2: PAR1 36-397 (protein)
# chain: T1 sequence (P25116 36-397) with R11A
# B3: PAR1 36-397 (protein)
# chain: T1 sequence (P25116 36-397) with F8A
# Assays:
# human PAR1 = target: T1, human PAR1; format: binding; settings: PEG spacer carrying PAR1 N terminus with the SFLLRN ligand replaced
# platelets = settings: at 200 μM peptide; cited from earlier work
# PAR1 = test: cell-based assays of antagonist dissociation from PAR1
# [1] = system: PAR1 complexed with the antagonist vorapaxar; format: binding, human; settings: vorapaxar-blocked versus free PAR1
# Outline: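 Human PAR1 (residues Ala36–Tyr397) expressed in Sf9 cells via baculovirus and purified with 100 nM vorapaxar during lysis and solubilisation, then 1 μM through Ni-NTA, M1 and SEC. Reconstituted at 10 μM into DOPC/CHS liposomes, diluted 300-fold, adsorbed on mica. Cys-peptide ligand coupled to PEG-tipped cantilevers. Probed at 0.25 kHz, 30–50 nm amplitude, ~150 pN, ~27 °C. Free-energy landscape fitted from DFS plots.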
# [2] = target: T2, SFLLRN tethered ligand peptide (TRAP); test: FD-based AFM
# [3] = target: T3, SFLLRN tethered ligand peptide (TRAP); test: FD-based AFM
# SFLLAN peptide = target: T4, SFLLAN peptide; test: FD-based AFM
# SALLRN peptide = target: T5, SALLRN peptide; test: FD-based AFM
molecule,measurement,setting,value
FLLNSR,specific interaction of the functionalized tip with PAR1 (control),human PAR1,did not interact specifically
H-SALLRN [SALLRN],response in platelet aggregation assays,platelets,no response
CCOC(=O)NC1CCC2C(C1)CC1C(=O)OC(C)C1C2CCc1ccc(-c2cccc(F)c2)cn1 (centres unmarked) [vorapaxar derivative],dissociation rate compared with that of vorapaxar,PAR1,much faster dissociation rate
H-SFLLAN [SFLLAN],change of binding strength / affinity to PAR1 in the presence of vorapaxar,[1],remained nearly unchanged; also recorded: no change in binding affinity
B1,Kd,[2],~40 µM
same,Kd,[3],~0.35 µM
B2,Kd,SFLLAN peptide,~30 µM
B3,Kd,SALLRN peptide,~3500 µM
